Assay: Toxicity liver stage against HepG2, at 10uM
Assay type: cell-based
Parameters: test concentration 10 uM, cell line HepG2-A16-CD81EGFP
Conditions: human, HepG2-A16-CD81EGFP cells; read-out: INHIBITION
Procedure, shortened: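 Uninfected HepG2-A16-CD81EGFP cells, 3 × 10^3 per well, 1536-well, plated on prespotted compound at 10 μM final, parasite-free screening media added to match infected plates; puromycin 10 μM positive, DMSO 0.5% negative; run in parallel with 48 h PbLuc assay at 37 °C, 5% CO2; viability by CellTiter-Glo luminescence, normalized to controls.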

| SMILES | cytotoxicity at 10 µM |
| --- | --- |
| COC(=O)c1cccc2nc([C@H]3CCN(CC(C)C)C3)oc12 | -2.13% |
| Cc1nn2cnnc2c(C)c1CCC(=O)Nc1nc2c(s1)CCC2 | -0.674% |
| Cc1cc(C(=O)Nc2nc3c(s2)CN(S(=O)(=O)C2CC2)CC3)c(C)o1 | 22.7% |
| CCN1CCC2(CN(C(C)=O)CC23CCN(C(=O)N(C)C)CC3)C1=O (centres undefined) | 4.88% |
| CC(=O)N1CCC2(CCCN(S(=O)(=O)c3ccccc3)C2)C1 (centres undefined) | 0.169% |
| Cc1ccc(C(=O)N2CCC3(CCC(C(=O)NCC4CC4)O3)CC2)o1 (centres undefined) | 6.85% |
| Cc1ccc2c(c1)C1(CCNCC1)CC2N1CCOCC1 (centres undefined) | -134% |
| CCc1cnc(NC2CCc3c(ccc(=O)n3C)C2)nc1 (centres undefined) | -125% |
| CC(=O)N1CC2(CCN(C(=O)CO)CC2)c2cc(C)ccc21 | 9.37% |
| Cc1cccc(S(=O)(=O)N2CCCC3(CCCN3S(C)(=O)=O)C2)c1 (centres undefined) | 7.28% |
| CS(=O)(=O)N[C@@H]1CN(Cc2ccccc2)C[C@@H]2CCCO[C@@H]21 | 2.58% |
| NC(=O)c1c(NC(=O)C2CCCO2)sc2c1CCc1ccccc1-2 (centres undefined) | 0.794% |
| O=C1CC(c2ccc(C(=O)O)cc2)c2ncn(-c3cccc(Cl)c3)c2N1 (centres undefined) | -2.17% |
| O=C(Cc1ccsc1)N1CCn2cc(CN3CCCC3)nc2C1 | -14.2% |
| Cn1cc(CN2CC[C@H]3OCC[C@@H](C(=O)N4CCCCO4)[C@@H]3C2)cn1 | -2.1% |
| CSc1nc2ccsc2c(=O)n1CC(=O)NC1CCCC1 | 0.297% |
| NC(=O)c1nc(-c2ccc(Cl)cc2Cl)oc1N | 2.66% |
| Cc1noc(C)c1-c1cccc(C2CCCNC2)n1 (centres undefined) | -12.3% |
| Cc1nc(C)c(C(=O)N2CCC(O)(Cn3ccc4ccncc43)CC2)s1 | -21.7% |
| COCCN1CCCC(CCCc2ccccn2)(C(N)=O)C1 (centres undefined) | -16% |
| COc1ccc(C)cc1C1(CNc2cncc(Cl)n2)CCOCC1 | 7.07% |
| COc1ccnc(N(C)Cc2csc(C)n2)n1 | -2.62% |
| CC(C(=O)N(C)Cc1ccco1)n1cncn1 (centres undefined) | 4.4% |

| SMILES | cytotoxicity at 10 µM |
| --- | --- |
| O=C(NCc1nnc2n1CCC2)c1cccc(Br)c1 | -0.115% |
| O=S(=O)(NCCCn1cncn1)c1ccc2c(c1)CCC2 | 3.03% |
| Cc1ccc2cccc(C(=O)NCCOCC3CC3)c2n1 | -20.3% |
| O=C(NCCOc1cccc(Cl)c1Cl)N1CCC2(CC1)OCCO2 | -3.36% |
| CC(C)(C)c1noc(CCCC(=O)N2CCNC(=O)C2)n1 | -4.28% |
| CSc1ccc(NCC(=O)NCC2CC2)cc1F | 0.936% |
| Cc1sc(-c2ccco2)nc1C(=O)N(CC(N)=O)C1CCCC1 | -2.64% |
| O=C(NCCN1CCOCC1)c1cc(-c2ccccc2Cl)[nH]n1 | -4.02% |
| Cc1ccnc(C(NC(=O)c2ncoc2C)C2CC2)n1 (centres undefined) | 12.7% |
| Cc1ccc(C(=O)NCCNC(=O)c2cncnc2C)cc1F | 3.91% |
| Cn1nc(CC(C)(C)C)cc1NC(=O)c1ccc(CNC(N)=O)cc1 | -1.78% |
| Cc1ccsc1CN(C)C(=O)c1ccc(N2CCOCC2)c(F)c1 | 11.1% |
| CC(NC(=O)N(C)Cc1ccsc1)c1nncn1C (centres undefined) | -4.02% |
| COc1ccc(CC(=O)NCCNS(=O)(=O)c2ccc(C)cc2)cc1 | -143% |
| CC(C)CC(CCO)CNC(=O)N1CC(C)(C)C1(C)C (centres undefined) | -2.48% |
| COCCc1noc(CN2CCCc3cccc(OC)c32)n1 | 5.52% |
| Cc1cnn(C2CCCN(C(=O)c3c(C)oc4nc[nH]c(=O)c34)C2)c1 (centres undefined) | -6.62% |
| Cn1ccc(CNC(=O)N2CCCC3(C2)OCCO3)c1 | 7.6% |
| O=C1CCCc2[nH]c(=O)c(C(=O)N(CC3CCCCC3)C3CC3)cc21 | -2.56% |
| CC(C)c1nccn1CCC(=O)N1CCCC1c1cccn1C (centres undefined) | -6.66% |
| CCCNC(=O)c1[nH]nc(C2CC2)c1Br | -0.587% |
| CN1CCCN(C(=O)c2ccn3ccnc3c2)CC1 | -2.38% |
| Cc1ncsc1C(=O)OCCN1CCCCCC1=O | -4.27% |

| SMILES | cytotoxicity at 10 µM |
| --- | --- |
| Cc1nc(COc2ccc(S(=O)(=O)N(C)C)cc2)sc1C | -1.13% |
| Cc1nc2ccccc2n1CCNCc1cccc(O)c1 | -3.89% |
| COc1ncccc1NC(=O)N1CCC(CN2CCOCC2)CC1 | -6.78% |
| CSCC(C)(O)CNC(=O)c1ccc(Br)cc1F (centres undefined) | 0.537% |
| Cn1cc(CN(Cc2ccccc2)CC(O)c2cccs2)cn1 (centres undefined) | -8.59% |
| COC(=O)c1sccc1NC(=O)C1CCCN1C(=O)c1ccco1 (centres undefined) | 20.3% |
| O=C(NCCCn1cccn1)C1(c2ccc(Br)cc2)CC1 | -0.0323% |
| N#Cc1ccc(CNCC(C(=O)N2CCOCC2)c2ccccc2)cc1 (centres undefined) | -11.9% |
| O=C(CC1COCCN1)N1CCC2(CCc3ccccc32)CC1 (centres undefined) | -148% |
| CC(C)Cc1cn(C2CCN(C(C)CCn3cccn3)CC2)nn1 (centres undefined) | -1.8% |
| COc1ccc(-n2cc(CCO)cn2)cc1C | -12.4% |
| O=C(NCC1COCCO1)c1csc(Cc2ccccc2)n1 (centres undefined) | -0.857% |
| CCc1cc(NCCS(=O)(=O)N(C)C)nc(N2CCOCC2)n1 | 1.44% |
| COCCCC1(CO)CCCN(Cc2ccc(F)c(OC)c2)C1 (centres undefined) | -142% |
| Cn1cc(CN(C/C=C/c2ccccc2)C2CC2)cn1 | -10.1% |
| O=c1n(Cc2ncccn2)nc(C2CCNCC2)n1-c1ccccc1 | -9.62% |
| CCC(CO)N(Cc1ccsc1)Cc1cccc(O)c1 (centres undefined) | 0.616% |
| COc1cc(C)ccc1OCCN1CC[C@@]2(O)CCNC[C@H]2C1 | -157% |
| CC(C)SCC(=O)N1CCCn2nc(C(=O)Nc3ccccc3)cc2C1 | 3.19% |
| CCCNC(=O)N1CCc2ccc(S(=O)(=O)N3CCCC3)cc2C1 | -12.3% |
| Cc1nn(C)c2ncnc(NCc3nncn3C3CCCCC3)c12 | -10.2% |
| O=C(c1cccs1)N1CC(Oc2ccccc2Cl)C1 | 6.89% |
| NC(=O)c1cccc(CC2CCN(C(=O)Cn3cnnn3)C2)c1 (centres undefined) | 0.557% |

| SMILES | cytotoxicity at 10 µM |
| --- | --- |
| COc1cccc(OC2CN(C(=O)c3c(C)noc3C)C2)c1 | 7.79% |
| Cc1cccc(C(C(=O)NCCCc2ccccn2)N(C)C)c1 (centres undefined) | -7.16% |
| OCC1(O)CCN(Cc2ccc(-c3cc[nH]n3)s2)CC1 | -135% |
| Cc1ncc(CC(=O)N2CCCC(COc3ccccc3F)C2)c(=O)[nH]1 (centres undefined) | -151% |
| CN(CCc1ccccn1)C(=O)c1cn(CCN2CCNCC2)nn1 | -8.48% |
| CCc1cnc(NCCSc2cnn[nH]2)nc1 | -10.4% |
| COc1ccc(-c2ccccc2CN)c(OC)c1 | 7.35% |
| Cc1nc(CN2CCCN(c3nccs3)CC2)no1 | -3.62% |
| Cc1nnc2ccc(N3CCN(CCc4ccccn4)CC3)nn12 | -8.76% |
| CC(C)OCCCNC(=O)CS(=O)(=O)Cc1cccc(Cl)c1 | 5.44% |
| COC(=O)CNC(=O)c1sc(-c2ccc(Cl)s2)nc1C | -5.63% |
| N#Cc1ccc(CS(=O)(=O)NC(=O)COc2ccc3c(c2)CCC3)cc1 | 1.13% |
| COc1cccc(-n2nnc(C(=O)N3CCCC(C)C3)c2C)c1 (centres undefined) | -5.33% |
| Fc1ccccc1-c1nc(CNCCn2cccn2)cs1 | -9.53% |
| CCCNC(=O)C1CCCN(Cc2csc(C(C)(C)C)n2)C1 (centres undefined) | -3.14% |
| CCn1cc(NC(=O)NCC(C)N(C)C2CC2)cn1 (centres undefined) | -3.54% |
| c1ncn(CC2CCCCN2Cc2csc(-c3ccsc3)n2)n1 (centres undefined) | -2.48% |
| Cc1nc(CSCCC(=O)NCc2ccc(N(C)C)cc2)cs1 | -14.2% |
| CCN1CCOC(CNCc2cccc(OCc3ccccn3)c2)C1 (centres undefined) | -13.4% |
| COCCOc1cc(C)ccc1NC(=O)N(C)Cc1cnn(C)c1 | -9.5% |
| CCn1nc2c(cc1=O)CN(Cc1coc(-c3ccccc3)n1)CC2 | -10.9% |
| CCc1nc(CN2CCc3c(ncn3C3CC3)C2)cs1 | -1.59% |
| CCOc1ccc(C(=O)N2CCCC(n3ccnc3C)C2)cc1OC (centres undefined) | -6.7% |

| SMILES | cytotoxicity at 10 µM |
| --- | --- |
| CC(C1CC1)N(C)C(=O)c1ccc(-n2ncc(C#N)c2N)cc1 (centres undefined) | 3.51% |
| COCCc1noc(CN2CC(n3nc(C)cc3C)C2)n1 | -1.76% |
| c1cnn(CCN2CCOC(Cn3cccn3)C2)c1 (centres undefined) | -10.3% |
| CCN(Cc1ccc(F)c(F)c1)Cc1nc2c(cnn2C)c(=O)[nH]1 | -4.18% |
| CCn1cc(CN2CCCN(C(=O)c3ccccc3C)CC2)cn1 | -5.65% |
| COc1c(C2CCCN2C(=O)c2ccc(N(C)C)nn2)c(C)nn1C (centres undefined) | -13.7% |
| Cc1nc(C)c(C(=O)N2CCCN(Cc3cnn(C)c3)CC2)s1 | -9.58% |
| O=C(c1ccccn1)N1CCCN(Cc2nnc(C3CC3)o2)CC1 | 5.25% |
| CC(C)(C)c1cc(C(=O)NCCn2nc3ccccn3c2=O)[nH]n1 | -29.5% |
| CC(C)(C)c1cn2nc(N3CCCCC3Cn3cncn3)sc2n1 (centres undefined) | -4.61% |
| CC(c1nc(C2CC2)no1)N1CCN(Cc2cccnc2)CC1 (centres undefined) | -6.18% |
| CN(C)CC1CN(Cc2cccc(C#N)c2)Cc2nccn2C1 (centres undefined) | -124% |
| Cc1ccc2c(n1)N(CC1CC1)CCN(S(=O)(=O)C1CC1)C2 | 12.4% |
| Cc1occc1C(=O)N1CCC2(CCCN(Cc3nccs3)C2)C1 (centres undefined) | -3.32% |
| O=C(Cc1cccnc1)N1CCCC2(CCN(C3CCOCC3)C2)C1 (centres undefined) | -1.45% |
| O=C(c1ccccn1)N1CCC2(CC1)C(=O)Nc1ccccc12 | -145% |
| CCN1CCOCC2(CCCN(C(=O)c3ccccc3F)C2)C1 (centres undefined) | -4.9% |
| Clc1ccccc1OCCc1cc(C2CCNC2)n[nH]1 (centres undefined) | -32.9% |
| Cc1ccc(CN2CCC3(CC2)CC(CC(=O)NC(C)C)CO3)s1 (centres undefined) | -1.72% |
| O=C(c1ccccn1)N1CC[C@H]2[C@H]1CCN2S(=O)(=O)C1CC1 | -123% |
| O=C1Nc2ccccc2C12CCN(Cc1nccs1)CC2 | -0.243% |
| Cc1noc(C)c1CN1C(=O)[C@@H]2CC[C@H]1CN(Cc1cscn1)C2 | 0.854% |

Source: ChEMBL document CHEMBL4513216, “Probing the Open Global Health Chemical Diversity Library for Multistage-Active Starting Points for Next-Generation Antimalarials” (ACS Infect Dis, 2020)
